From PubChem BioAssay
An excerpt weighted towards active compounds, which were near 1.9% of everything screened.
M5 ag: human M5 muscarinic receptor agonists, primary screen, CHO-K1 cells, Fluo-8 calcium fluorescence. Muscarinic acetylcholine receptor M5 (Homo sapiens), P08912. CHO-K1 hM5 cells; 0% DMSO wells, 100% maximal acetylcholine response. activation, % at 3 µM. actives 0.19% (n = 360,000). AID 624037, 2012;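 active = activation above the run's mean over test compounds plus 3 SD, cut at about 23% in these data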;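 also: signal is peak over basal fluorescence ratio across the kinetic read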
Target sequence (P08912 whole entry, looked up): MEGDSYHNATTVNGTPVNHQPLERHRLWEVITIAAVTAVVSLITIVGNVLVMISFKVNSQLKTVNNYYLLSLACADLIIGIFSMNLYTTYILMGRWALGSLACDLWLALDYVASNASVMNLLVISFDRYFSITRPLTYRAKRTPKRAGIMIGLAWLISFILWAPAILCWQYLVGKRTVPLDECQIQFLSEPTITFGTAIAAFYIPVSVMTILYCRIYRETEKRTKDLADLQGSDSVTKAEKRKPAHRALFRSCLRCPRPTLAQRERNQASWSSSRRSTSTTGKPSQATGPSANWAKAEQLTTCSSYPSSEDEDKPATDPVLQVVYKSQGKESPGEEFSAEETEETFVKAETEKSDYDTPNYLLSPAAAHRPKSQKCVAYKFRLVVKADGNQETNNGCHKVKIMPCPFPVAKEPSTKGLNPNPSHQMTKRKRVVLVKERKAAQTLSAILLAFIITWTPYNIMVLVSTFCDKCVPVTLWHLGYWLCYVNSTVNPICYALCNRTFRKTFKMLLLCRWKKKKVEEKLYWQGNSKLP
M4 antag: human M4 muscarinic receptor antagonists, primary screen, CHO cells, Fluo-8 calcium fluorescence | CHO-hM4 cells, ACh EC80 | actives 0.73% (n = 360,000) | Muscarinic acetylcholine receptor M4 (Homo sapiens), P08173 | inhibition, % at 3 µM;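 active = inhibition above its plate's cutoff, the mean inhibition of sample wells plus 3 SD, cut at about 27% in these data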
M4 PAM: human M4 muscarinic receptor positive allosteric modulators, primary screen, CHO-K1 cells, Fluo-8 calcium fluorescence | AID 624126, 2012 | CHO-K1 hM4/Gqi5, ACh EC20; 0% = ACh EC20, 100% = maximal ACh | activation, % at 3 µM | actives 0.4% (n = 360,000);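 active = activation above its plate's cutoff, the mean activation of sample wells plus 3 SD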
M5 antag: human M5 muscarinic receptor antagonists, primary screen, CHO cells, Fluo-8 calcium fluorescence. Muscarinic acetylcholine receptor M5 (Homo sapiens), P08912. CHO-hM5 cells, ACh EC80. inhibition, % at 3 µM. actives 0.59% (n = 360,000). AID 624040, 2012;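 active = inhibition above a per-plate cutoff, the mean of that plate's test compounds plus 3 SD, cut at about 27% in these data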
CHRM4 agonist: human M4 muscarinic receptor agonists, primary screen, CHO-K1 cells, Fluo-8 calcium fluorescence; Muscarinic acetylcholine receptor M4 (Homo sapiens), P08173; CHO-K1 hM4/Gqi5; vehicle 0%, full acetylcholine response 100%; activation, % at 3 µM; actives 0.14% (n = 360,000); AID 624127, 2012;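 active = activation above the run mean over all test wells plus 3 SD, cut at about 32% in these data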;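 also: peak over basal fluorescence ratio per well then scaled between controls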
M5 PAM: human M5 muscarinic receptor positive allosteric modulators, primary screen, CHO-K1 cells, Fluo-8 calcium fluorescence | CHO-K1 hM5, ACh EC20 PAM; 0% = ACh EC20, 100% = ACh EC100 | activation, % at 3 µM | actives 0.3% (n = 360,000) | AID 624038, 2012;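 active = activation above the run cutoff, the mean activation of all test compounds plus 3 SD, cut at about 18% in these data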
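Probe or stimulus: acetylcholine, EC20 level; Assay system: human M5 receptor in CHO-K1 cells; Schedule: compound preincubation 140 s before EC20 acetylcholine addition; Technique: intracellular calcium via Fluo-8 fluorescence; Dosing: single-point, 3 µM nominal; Read-out basis: percent activation from peak-over-basal fluorescence ratio, scaled EC20-to-EC100 acetylcholine; Repeats: one well per compound, no replicates.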
Numbers stand for hits; . = inactive.

SMILES	M5 ag	M4 antag	M4 PAM	M5 antag	CHRM4 agonist	M5 PAM
NC(=S)NN=C1CCSCC1	.	.	.	.	.	.
CCN(C(=O)CN1C(=O)S/C(=C\c2cccc(OC)c2)C1=O)C1CCS(=O)(=O)C1 (stereo not drawn)	.	.	.	.	.	.
COc1cc(/C=C2\SC(=S)N(NC(=O)c3ccc(O)c(OC)c3)C2=O)ccc1O	25	.	.	.	35	.
Cc1sc2ncnc(NCc3ccccc3)c2c1C	.	.	.	29.0	.	.
COc1ccc(N2C(=O)CSC23C(=O)N2CCCc4cccc3c42)cc1 (stereo not drawn)	.	75	.	52	.	.
CCN(CC)CCCNc1nc2cc(OC)c(OC)cc2c2nc(-c3cccnc3)nn12	.	.	.	.	.	.
Cc1ccc(NC(=S)NCCO)c(C)c1	.	.	16	.	.	.
CCOC(=O)/C(C#N)=C/C=C1\C=Cc2ccccc2N1CC	.	.	.	.	.	.
O=C(C[n+]1ccccc1)Nc1ccc(Oc2ccccc2)cc1	.	47	.	.	.	.
c1ccc(CNc2nc(NCc3ccccc3)c3ccccc3n2)cc1	.	49	.	39	45	.
Cc1ccc2oc(C(=O)Nc3ccc(S(=O)(=O)Nc4onc(C)c4C)cc3)c(C)c2c1	.	.	.	.	.	48
CC(C)Cc1ccc(C(C)NC(=O)c2ccc(=O)[nH]c2)cc1 (stereo not drawn)	25	.	.	.	.	.
Cn1ncc(Cl)c1C(=O)N1CCN(c2ccc(Cl)c(Cl)c2)CC1	.	.	.	29	.	.
CC1CCN(CCCCOc2cccc(Br)c2)CC1	.	67.7	.	.	.	.
Cc1ccc(-n2nc3ccc(N)cc3n2)cc1Cl	.	.	.	.	.	.
Cc1ccccc1-n1c(O)c(/C=N/N2CCCCC2c2cccnc2)c(=O)[nH]c1=O (stereo not drawn)	.	.	24.2	.	.	29.5
O=C(c1cnn2c(C(F)F)cc(C3CC3)nc12)N1CCCC1	.	.	34.4	.	.	.
CC(C)n1nc(C(=O)OCC(=O)N2CC(=O)Nc3ccccc32)c2ccccc2c1=O	.	.	19.6	.	.	.
O=C(NC(NNc1ccc([N+](=O)[O-])cc1)(C(F)(F)F)C(F)(F)F)c1ccc(Cl)cc1	.	.	.	27.2	.	.
CCC(Cc1ccccc1)NC(=O)C1CCN(S(=O)(=O)c2ccc3c(c2)CC(C)N3C(C)=O)CC1 (stereo not drawn)	.	.	.	.	.	.
C[C@H]1CN(c2ccc(Br)cc2)C(=O)[C@@H]1CC(=O)Nc1ccccc1	.	.	.	.	.	.
CC1=CC(C)(C)N(C(=O)c2ccccc2)c2ccccc21	.	.	.	.	.	.
COc1ccc(CCNC(=O)CSc2nc(=O)[nH]c3c2CCC3)cc1OC	.	.	.	.	.	.
CCC(=O)Nn1cnc2c(c1=O)C1(CCCCC1)Cc1ccccc1-2	.	.	.	.	.	18
O=C1C=CC(=Nc2ccc3c(c2)Cc2cc(F)ccc2-3)O1	.	.	.	.	.	.
SMILES	M5 ag	M4 antag	M4 PAM	M5 antag	CHRM4 agonist	M5 PAM
CSc1nnc(-c2cccc(C)c2)n1N	.	.	32	.	.	.
Cc1ccc(S(=O)(=O)N2C[C@H]3N(C(=O)OC(C)C)N(C(=O)OC(C)C)C[C@H](OC(=O)Nc4c(C)noc4C)[C@@]3(O)C2)cc1	.	.	.	.	.	.
CCn1ncc(CN2CCCC(C(=O)c3cccc(OC(C)C)c3)C2)c1C (stereo not drawn)	.	38	.	29	.	.
CCOC(=O)C1(C)CCN1C(=O)c1ccccc1Br (stereo not drawn)	.	.	.	.	.	.
COc1ccc(S(=O)(=O)N2CCCC(C(=O)NCc3cccnc3)C2)cc1OC (stereo not drawn)	.	.	.	.	.	.
Cc1cc(C)nc(/N=C(\N)Nc2ccc(CC(=O)OC(C)C)cc2)n1	31	83	.	42	113	.
O=C(CS(=O)(=O)c1ccccc1)Nc1ccc(Br)cn1	.	.	.	.	.	20
CCCN(CC(=O)Nc1cc(Cl)ccc1Cl)C(=O)CN1C(=O)C2CCCCC2C1=O (stereo not drawn)	.	.	.	.	.	.
Cc1csc2c(N3CCN(C(=O)Nc4ccccc4)CC3)ncnc12	.	.	.	.	.	.
Cc1cc(C(=O)N/N=C/c2c(C)nn(-c3ccccc3)c2C)n[nH]1	.	.	.	.	.	18.7
O=[N+]([O-])c1ccc(NC(=S)NCCc2ccccc2)cc1	.	.	.	27	.	.
CCCn1c(Cc2ccccc2)n[nH]c1=S	.	.	.	.	.	.
CC(C)CCOc1cccc(OCC(=O)Nc2ccncc2)c1	.	.	.	33	.	.
Cc1ccc(N/N=C2\CS(=O)(=O)N(C)c3ccsc32)cc1	.	.	.	.	.	.
Cc1c(N=Cc2c(O)n(C3CCCCC3)c(=O)[nH]c2=O)c(=O)n(-c2ccccc2)n1C	.	.	.	.	.	19.8
COc1ccccc1C(C[N+](=O)[O-])c1c(N)n(C)c(=O)n(C)c1=O (stereo not drawn)	.	.	.	.	.	.
O=C(Nc1ccc(Cl)cc1)Nc1ccccc1NS(=O)(=O)c1cccs1	.	.	.	44	.	.
COCCN(C(=O)COC(=O)c1nc(Cl)ccc1Cl)c1c(N)n(Cc2ccccc2)c(=O)[nH]c1=O	.	27	.	.	.	.
COc1ccc(S(=O)(=O)N2CCC(C(=O)NCCc3ccccc3)CC2)cc1OC	.	.	.	.	.	.
O=C1C=C(c2cccc(CO)c2)C[C@@H](c2ccc(F)cc2)C1	.	.	.	.	.	.
CCCCn1nnc(NC(=O)CC23CC4CC(CC(C4)C2)C3)n1	.	.	15.2	.	.	.
C[C@H](NC(=O)c1[nH]cnc1C(=O)Nc1ccccc1F)c1ccccc1	.	.	.	.	.	.
COc1ccccc1C(c1c(N)n(C)c(=O)n(C)c1=O)C(C)[N+](=O)[O-] (stereo not drawn)	.	.	.	28	.	.
